In brackets after ≈: the same amount, converted by molar mass.
Key:
[1] = system: Trichophyton mentagrophytes; assay: Antifungal activity against Trichophyton mentagrophytes after 48 hrs by agar diffusion method; type: functional
[2] = system: Klebsiella pneumoniae; assay: Bactericidal activity against clinical isolate of Klebsiella pneumoniae after 18 to 24 hrs by colony counting method; type: functional
[3] = system: Candida albicans; assay: Antifungal activity against Candida albicans after 48 hrs by agar diffusion method; type: functional
[4] = system: Staphylococcus aureus; assay: Bactericidal activity against methicillin-resistant Staphylococcus aureus after 18 to 24 hrs by colony counting method; type: functional
How it was run: (§1)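 Colonies were counted after 18–24 h at 35 °C. MBC is the lowest concentration that kills 99.9% of the inoculum.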

[5] = system: Talaromyces marneffei; assay: Antifungal activity against Penicillium marneffei after 48 hrs by agar diffusion method; type: functional
[6] = system: Candida albicans; assay: Antifungal activity against Candida albicans after 48 hrs; type: functional
How it was run: (§2)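 Broth with two-fold serial dilutions of compound was inoculated with 1.6 × 10⁴–6 × 10⁴ c.f.u/ml and incubated at 35 °C. MIC is the lowest concentration that arrests growth. For MFC, 0.1 ml was spread on agar, colonies were counted after 48 h at 35 °C, and the endpoint was the lowest concentration killing 99.9%.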

[7] = system: Trichophyton mentagrophytes; assay: Antifungal activity against Trichophyton mentagrophytes after 48 hrs; type: functional; how it was run: as §2
[8] = system: Staphylococcus aureus; assay: Antibacterial activity against methicillin-resistant Staphylococcus aureus after 24 hrs by broth dilution method; type: functional
[9] = system: Klebsiella pneumoniae; assay: Antibacterial activity against clinical isolate of Klebsiella pneumoniae after 24 hrs by broth dilution method; type: functional
[10] = system: Escherichia coli; assay: Antibacterial activity against Escherichia coli ATCC 25922 after 24 hrs by disk diffusion method; type: functional
[11] = system: Escherichia coli; assay: Antibacterial activity against Escherichia coli ATCC 25922 after 24 hrs by broth dilution method; type: functional; conditions: ATCC 25922, 24 h
[12] = system: Streptococcus pyogenes; assay: Antibacterial activity against clinical isolate of Streptococcus pyogenes after 24 hrs by broth dilution method; type: functional
[13] = system: Klebsiella pneumoniae; assay: Antibacterial activity against clinical isolate of Klebsiella pneumoniae after 24 hrs by disk diffusion method; type: functional
[14] = system: Pseudomonas aeruginosa; assay: Antibacterial activity against Pseudomonas aeruginosa ATCC 27853 after 24 hrs by broth dilution method; type: functional; conditions: ATCC 27853, 24 h
[15] = system: Pseudomonas aeruginosa; assay: Bactericidal activity against Pseudomonas aeruginosa ATCC 27853 after 18 to 24 hrs by colony counting method; type: functional; how it was run: as §1
[16] = system: Aspergillus fumigatus; assay: Antifungal activity against Aspergillus fumigatus after 48 hrs; type: functional; how it was run: as §2
[17] = system: Pseudomonas aeruginosa; assay: Antibacterial activity against Pseudomonas aeruginosa ATCC 27853 after 24 hrs by disk diffusion method; type: functional
[18] = system: Talaromyces marneffei; assay: Antifungal activity against Penicillium marneffei after 48 hrs; type: functional; how it was run: as §2
[19] = system: Aspergillus fumigatus; assay: Antifungal activity against Aspergillus fumigatus after 48 hrs by agar diffusion method; type: functional
[20] = system: Staphylococcus aureus; assay: Antibacterial activity against methicillin-resistant Staphylococcus aureus after 24 hrs by disk diffusion method; type: functional
[21] = system: Streptococcus pyogenes; assay: Antibacterial activity against clinical isolate of Streptococcus pyogenes after 24 hrs by disk diffusion method; type: functional
[22] = system: Streptococcus pyogenes; assay: Bactericidal activity against clinical isolate of Streptococcus pyogenes after 18 to 24 hrs by colony counting method; type: functional
[23] = system: Escherichia coli; assay: Bactericidal activity against Escherichia coli ATCC 25922 after 18 to 24 hrs by colony counting method; type: functional; how it was run: as §1
[24] = system: Pseudomonas aeruginosa; assay: microbe, parasite or virus in culture; conditions: ATCC 27853, 24 h, read-out: DIZ
[25] = system: Klebsiella pneumoniae; assay: Antibacterial activity against clinical isolate of Klebsiella pneumoniae at 30 ug after 24 hrs by Halo zone test; conditions: read-out: DIZ
[26] = system: Streptococcus pyogenes; assay: Antibacterial activity against clinical isolate of Streptococcus pyogenes after 24 hrs at 30 ug by Halo zone test; conditions: read-out: DIZ
[27] = system: Staphylococcus aureus; assay: Antibacterial activity against methicillin-resistant Staphylococcus aureus at 30 ug after 24 hrs by Halo zone test; conditions: read-out: DIZ
[28] = system: Talaromyces marneffei; assay: Antifungal activity against Penicillium marneffei after 48 hrs by Halo zone test; type: functional
[29] = system: Candida albicans; assay: Antifungal activity against Candida albicans after 48 hrs by Halo zone test; type: functional
[30] = system: Trichophyton mentagrophytes; assay: Antifungal activity against Trichophyton mentagrophytes after 48 hrs by Halo zone test; type: functional
[31] = system: Aspergillus fumigatus; assay: Antifungal activity against Aspergillus fumigatus after 48 hrs by Halo zone test; type: functional

| SMILES | diameter of the inhibition zone (DIZ) [1] [mm] | MBC [2] [µg/mL] | diameter of the inhibition zone (DIZ) [3] [mm] | MBC [4] [µg/mL] | diameter of the inhibition zone (DIZ) [5] [mm] | MFC [6] [µg/mL] | MIC [6] [µg/mL] | MFC [7] [µg/mL] | MIC [7] [µg/mL] | MIC [8] [µg/mL] | MIC [9] [µg/mL] | diameter of the inhibition zone (DIZ) [10] [mm] | MIC [11] [µg/mL] | MIC [12] [µg/mL] | MBC [15] [µg/mL] | MFC [16] [µg/mL] | MIC [16] [µg/mL] | MFC [18] [µg/mL] | MIC [18] [µg/mL] | MBC [23] [µg/mL] | other results |
| --- | --- | --- | --- | --- | --- | --- | --- | --- | --- | --- | --- | --- | --- | --- | --- | --- | --- | --- | --- | --- | --- |
| Cc1nn(-c2ccccc2)c(Cl)c1C1CC(C2C(=O)NC(=S)NC2=O)=NN1 (stereo not given) | 15.8 | > 100 | 20.2 | > 100 | 13.1 | 100 (≈ 248 µM) | 50 (≈ 124 µM) | 100 (≈ 248 µM) | 25 (≈ 62.1 µM) | 100 (≈ 248 µM) | 50 (≈ 124 µM) | 19.1 | 50 (≈ 124 µM) | 50 (≈ 124 µM) | 100 (≈ 248 µM) | 100 (≈ 248 µM) | 25 (≈ 62.1 µM) | > 100 | > 100 | 100 (≈ 248 µM) | diameter of the inhibition zone (DIZ) [13]: 14.4 mm; MIC [14]: 50 µg/mL (≈ 124 µM); diameter of the inhibition zone (DIZ) [17]: 18.2 mm; diameter of the inhibition zone (DIZ) [19]: 16.2 mm; diameter of the inhibition zone (DIZ) [20]: 14.2 mm; diameter of the inhibition zone (DIZ) [21]: 15.2 mm; MBC [22]: 100 µg/mL (≈ 248 µM) |
| Cc1nn(-c2ccccc2)c(Cl)c1C1CC(C2C(=O)N(C)C(=O)N(C)C2=O)=NN1 (stereo not given) | 16.9 | 100 (≈ 241 µM) | 20.8 | 100 (≈ 241 µM) | 14.2 | 100 (≈ 241 µM) | 25 (≈ 60.3 µM) | 100 (≈ 241 µM) | 25 (≈ 60.3 µM) | 50 (≈ 121 µM) | 50 (≈ 121 µM) | 19.6 | 25 (≈ 60.3 µM) | 25 (≈ 60.3 µM) | 100 (≈ 241 µM) | 100 (≈ 241 µM) | 25 (≈ 60.3 µM) | > 100 | 50 (≈ 121 µM) | 100 (≈ 241 µM) | diameter of the inhibition zone (DIZ) [13]: 15.7 mm; MIC [14]: 50 µg/mL (≈ 121 µM); diameter of the inhibition zone (DIZ) [17]: 21.8 mm; diameter of the inhibition zone (DIZ) [19]: 17.4 mm; diameter of the inhibition zone (DIZ) [20]: 16.5 mm; diameter of the inhibition zone (DIZ) [21]: 17.1 mm; MBC [22]: 50 µg/mL (≈ 121 µM) |
| O=C(O)c1cn(C2CC2)c2cc(N3CCNCC3)c(F)cc2c1=O [CIPROFLOXACIN] | – | – | – | 50 (≈ 151 µM) | – | – | – | – | – | – | – | – | – | – | 25 (≈ 75.4 µM) | – | – | – | – | 50 (≈ 151 µM) | zone of inhibition at 30 µg/disc [24]: 32 mm; zone of inhibition at 30 µg/disc [25]: 18 mm; zone of inhibition at 30 µg/disc [26]: 24 mm; zone of inhibition at 30 µg/disc [27]: 25 mm |
| OC(Cn1cncn1)(Cn1cncn1)c1ccc(F)cc1F [FLUCONAZOLE] | – | – | – | – | – | 12.5 (≈ 40.8 µM) | 6.25 (≈ 20.4 µM) | 12.5 (≈ 40.8 µM) | 6.25 (≈ 20.4 µM) | – | – | – | – | – | – | 12.5 (≈ 40.8 µM) | 6.5 (≈ 21.2 µM) | 12.5 (≈ 40.8 µM) | 6.5 (≈ 21.2 µM) | – | diameter of the inhibition zone (DIZ) [28]: 18 mm; diameter of the inhibition zone (DIZ) [29]: 20 mm; diameter of the inhibition zone (DIZ) [30]: 19 mm; diameter of the inhibition zone (DIZ) [31]: 20 mm |
| Cc1nn(-c2ccccc2)c(Cl)c1/C=C/C(=O)C1C(=O)NC(=S)NC1=O | 17.1 | 50 (≈ 129 µM) | 20.4 | 50 (≈ 129 µM) | 14.1 | 50 (≈ 129 µM) | 25 (≈ 64.3 µM) | 50 (≈ 129 µM) | 25 (≈ 64.3 µM) | 25 (≈ 64.3 µM) | 25 (≈ 64.3 µM) | 20.7 | 50 (≈ 129 µM) | 25 (≈ 64.3 µM) | 100 (≈ 257 µM) | 50 (≈ 129 µM) | 25 (≈ 64.3 µM) | 100 (≈ 257 µM) | 25 (≈ 64.3 µM) | 100 (≈ 257 µM) | diameter of the inhibition zone (DIZ) [13]: 15.4 mm; MIC [14]: 25 µg/mL (≈ 64.3 µM); diameter of the inhibition zone (DIZ) [17]: 22.1 mm; diameter of the inhibition zone (DIZ) [19]: 17.9 mm; diameter of the inhibition zone (DIZ) [20]: 17.1 mm; diameter of the inhibition zone (DIZ) [21]: 18.4 mm; MBC [22]: 100 µg/mL (≈ 257 µM) |

Reference: ChEMBL document CHEMBL1770075, “Thermal solvent-free synthesis of novel pyrazolyl chalcones and pyrazolines as potential antimicrobial agents” (2011)
